Results: PubChem BioAssay
Results filed as inconclusive are left out.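 Rule for the calls, unless noted: active = cell viability at or below a set limit in both duplicate runs, the limit being the all-compound median minus 4 SD (cut at about 23% in these data, passing the limit was not always enough); inconclusive = no clear call, values can overlap the other calls; inactive = the rest.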

Experiments:
[1] = OD615 S. cerevisiae growth inhibition, permissive medium, pilot counter-assay, permissive growth control for S. cerevisiae lifespan shortening project (AID 705;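 active = growth inhibition above 25% in both replicates, a cutoff set 3 SD above the mean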); details: OD615, 24 h, at 10 µM, hits give high values
Outline: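 System: Engineered DeaD yeast | Buffer or medium: SC raffinose/galactose permissive medium | Doses: 10 µM single dose, 0.25% DMSO | Times: 24 h exposure, 30 °C | Measured by: OD615 turbidity read | Read-out: Yeast growth inhibition indicated by reduced 24 h OD615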

[2] = Restrictive medium S. cerevisiae growth inhibition, OD615, pilot screen of yeast lifespan reduction project, restrictive growth control (AID 706;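 active = growth inhibition above a set limit, 3 SD over mean compound inhibition, in both replicates, cut at about 43% in these data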;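 note: modified DeaD lifespan yeast strain shifted to restrictive glucose medium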); details: OD615, 48 h, at 10 µM, hits give high values
Outline: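 Assay system: engineered S. cerevisiae DeaD strain; Buffer or medium: CSMM-D glucose medium; Dosing: 10 µM compound, 0.25% DMSO; Times: cell pre-growth 4 h, compound exposure 48 h, 30 °C; Detection: absorbance (optical density) measured at 615 nm.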

[3] = viability gain of MRP-1-high H69AR cells under doxorubicin, pilot screen, MRP-1 activator project, CellTiter-Glo, duplicate (AID 807;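 active = viability increase at or above a cutoff of the median across tested compounds plus 3 SD, cut at about 8.5% in these data, passing the limit was not always enough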;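 note: compound pretreatment 18-22 h then 72 h combined with doxorubicin; 0% = doxorubicin alone and 100% = vehicle without doxorubicin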); details: H69AR viability with doxorubicin, CellTiter-Glo luminescence; at 10 µM; hits give high values
[4] = growth suppression of beta-catenin knockout HCT116, pilot screen, human colon tumor cells (AID 823); details: CellTiter-Glo, 60 h, at 10 µM, hits give low values;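 note: 0% = wells killed by 20 µM Hyamine and 100% = untreated DMSO cell wells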
[5] = growth suppression of PTEN-deleted HCT116, pilot screen, cell-based, HCT116 clonal line, CellTiter-Glo (AID 824;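 active = viability at or below 27.92% in each of two runs, the all-compound median minus 4 SD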;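 note: 0% = 20 µM Hyamine control and 100% = vehicle cell control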); details: 60 h, at 10 µM, hits give low values
[6] = inhibitors of the yeast RAM network, pilot screen, dse1pr::URA3 reporter, 5-FOA selection (AID 869;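 active = inhibition over a set limit, the all-compound mean plus 3 SD, in both replicate runs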;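 note: 0% = DMSO wells with no growth and 100% = 10 µM 1-NA-PP1 with full growth; RAM network block rescues cells from 5-FOA so hits raise OD615 growth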); details: S. cerevisiae dse1pr::URA3 5-FOA growth, OD615, 2 d; at 10 µM; hits give high values; strain carries analog-sensitive mutant Cbk1 kinase
[7] = RAM signaling pathway blockade in yeast – S. cerevisiae, Pdr1DBD-CYC8 efflux-inhibited sensitized strain, primary screen (AID 1298;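 active = RAM network inhibition above 8.4% in each of two replicates, 3 SD over the compound average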;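 note: 0% = DMSO untreated cells without growth and 100% = 10 µM 1-NA-PP1 full growth; higher means more yeast growth rescued from 5-FOA killing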); details: S. cerevisiae cbk1-as DSE1-URA3 strain, 5-FOA growth OD615, 2 d; at 50 µM; hits give high values

CCOc1ccc(C2c3c(oc4ccccc4c3=O)C(=O)N2c2ccccn2)cc1OC (configuration not stated)
inactive: growth inhibition [1] -15.4% | growth inhibition [2] -25.5% | viability increase [3] -4.13% | viability [4] 92.3% | viability [5] 96.2% | inhibition [6] 1.44% | RAM network inhibition [7] 1.32%

CCOc1ccc(-c2cc(NC(=O)Cn3ncc4c3-c3ccccc3OC4)on2)cc1OCC
inactive: growth inhibition [1] -7.96% | growth inhibition [2] -3.25% | viability increase [3] 1.4% | viability [4] 98.8% | viability [5] 91.2% | inhibition [6] 1.22% | RAM network inhibition [7] -0.17%

Cc1ccc(C(=O)CC2(O)C(=O)N(C)c3ccccc32)o1 (configuration not stated)
inactive: growth inhibition [1] -7.12% | growth inhibition [2] -13.5% | viability increase [3] -2.33% | viability [4] 99.3% | viability [5] 96.2% | inhibition [6] 0.645% | RAM network inhibition [7] 1.32%

CC1CCN(C(=O)c2ccc(NC(=O)C3CCCO3)cc2)CC1 (configuration not stated)
inactive: growth inhibition [1] -31.4% | growth inhibition [2] -18.3% | viability increase [3] -0.41% | viability [4] 96.4% | viability [5] 94.3% | inhibition [6] 1.26% | RAM network inhibition [7] 3.59%

COc1cccc(C2NC(=O)NC(O)(C(F)(F)F)C2C(=O)c2cccnc2)c1OC (configuration not stated)
inactive: growth inhibition [1] 2.02% | growth inhibition [2] -2.12% | viability increase [3] 0.64% | viability [4] 109% | viability [5] 98.9% | inhibition [6] 1.14% | RAM network inhibition [7] 0.92%

N#CC1(c2ccccc2)CCCN1C(=O)c1ccco1 (configuration not stated)
inactive: growth inhibition [1] -3.57% | growth inhibition [2] 3.69% | viability increase [3] -1.54% | viability [4] 104% | viability [5] 101% | inhibition [6] 2.25% | RAM network inhibition [7] 3.1%

Cc1ccc(O)c(C(=O)c2cnn(C(=O)Cc3csc(C)n3)c2)c1
inactive: growth inhibition [1] -1.97% | growth inhibition [2] 1.6% | viability increase [3] -0.48% | viability [4] 98.9% | viability [5] 88.3% | inhibition [6] -0.5% | RAM network inhibition [7] -1.67%

Cc1c(=O)n(OCc2ccccc2)c2ccccc2[n+]1[O-]
inactive: growth inhibition [1] -0.885% | growth inhibition [2] 1.5% | viability increase [3] -3.92% | viability [4] 95.9% | viability [5] 95.8% | inhibition [6] 0.09% | RAM network inhibition [7] 9.74%

COc1ccccc1CC1(C)NC(=O)N(CC(=O)N2CC(C)OC(C)C2)C1=O (configuration not stated)
inactive: growth inhibition [1] -25.5% | growth inhibition [2] -15% | viability increase [3] -0.71% | viability [4] 95.5% | viability [5] 97.9% | inhibition [6] 1.68% | RAM network inhibition [7] 1.34%

CCCCn1c(CCNC(=O)CC)nc2ccccc21
inactive: growth inhibition [1] -8.93% | growth inhibition [2] -5.17% | viability increase [3] -1.11% | viability [4] 98.8% | viability [5] 101% | inhibition [6] 1.86% | RAM network inhibition [7] 5.26%

COCCCNC(=O)CN(c1ccc(Cl)c(Cl)c1)S(C)(=O)=O
inactive: growth inhibition [1] 0.93% | growth inhibition [2] -7.01% | viability increase [3] -1.44% | viability [4] 99.4% | viability [5] 101% | inhibition [6] 0.96% | RAM network inhibition [7] -0.77%

CCSc1nnc(-c2ccc(Cl)cc2Cl)o1
inactive: growth inhibition [1] -10.3% | growth inhibition [2] -5.92% | viability increase [3] -5.13% | viability [4] 83.5% | viability [5] 85.4% | inhibition [6] 1.65% | RAM network inhibition [7] 2.2%

COc1ccc(C)cc1NC(=O)c1ccoc1C
inactive: growth inhibition [1] -1.21% | growth inhibition [2] 4.09% | viability increase [3] 0.93% | viability [4] 99.5% | viability [5] 87.8% | inhibition [6] 0.62% | RAM network inhibition [7] 7.87%

O/N=C1/CCCSc2ccccc21
inactive: growth inhibition [1] -7.19% | growth inhibition [2] -16.8% | viability increase [3] -1.24% | viability [4] 96.6% | viability [5] 97.9% | inhibition [6] 0.95% | RAM network inhibition [7] 2.18%

CC(C)c1ccc(N(CC(=O)O)S(=O)(=O)c2cccnc2)cc1
inactive: growth inhibition [1] -2% | growth inhibition [2] 8.54% | viability increase [3] -1.28% | viability [4] 93.3% | viability [5] 98.7% | inhibition [6] -0.135% | RAM network inhibition [7] -1.88%

COc1ccc(OC)c2[nH]c(=O)c(CCNC(C)=O)cc12
inactive: growth inhibition [1] -6.6% | growth inhibition [2] 3.73% | viability increase [3] -0.39% | viability [4] 109% | viability [5] 104% | inhibition [6] 2.21% | RAM network inhibition [7] 1.88%

O=C(CN(c1ccc(F)cc1)S(=O)(=O)c1ccc2c(c1)OCCO2)N1CCOCC1
inactive: growth inhibition [1] -3.38% | growth inhibition [2] -12.4% | viability increase [3] -2.08% | viability [4] 107% | viability [5] 104% | inhibition [6] 0.625% | RAM network inhibition [7] 2.45%

COc1ccc(C2C(C(=O)Nc3ccccc3OC)=C(C)Nc3ncnn32)cc1 (configuration not stated)
inactive: growth inhibition [1] -18.5% | growth inhibition [2] 6.38% | viability increase [3] -3.68% | viability [4] 99.2% | viability [5] 94.4% | inhibition [6] 1.78% | RAM network inhibition [7] -2.3%

COc1ccc(NC(=O)CCCC2=NS(=O)(=O)c3ccccc3N2)cc1
inactive: growth inhibition [1] -8.46% | growth inhibition [2] -7.47% | viability increase [3] -3.01% | viability [4] 103% | viability [5] 99.3% | inhibition [6] 1.23% | RAM network inhibition [7] 3.11%

CS(=O)(=O)c1ccc(C(=O)NC2CCOC2=O)cc1 (configuration not stated)
inactive: growth inhibition [1] -2.63% | growth inhibition [2] -3.86% | viability increase [3] -1.85% | viability [4] 102% | viability [5] 97.6% | inhibition [6] -0.295% | RAM network inhibition [7] 4.25%

O=C(NCc1ccncc1)C(F)(F)C(F)(F)C(=O)NCc1ccncc1
inactive: growth inhibition [1] -0.215% | growth inhibition [2] -3.65% | viability increase [3] -1.87% | viability [4] 93.9% | viability [5] 85.4% | inhibition [6] 1.33% | RAM network inhibition [7] 1.22%

O=C1CC(Nc2ccc(N3CCOCC3)cc2)C(=O)N1c1ccccc1F (configuration not stated)
inactive: growth inhibition [1] 1.41% | growth inhibition [2] -5.97% | viability increase [3] -2.99% | viability [4] 110% | viability [5] 105% | inhibition [6] 1.53% | RAM network inhibition [7] 5.38%

COc1ccc(OCCSc2nnc(-c3ccccc3)n2N)cc1
inactive: growth inhibition [1] -2.49% | growth inhibition [2] -12.7% | viability increase [3] 0.25% | viability [4] 89.8% | viability [5] 92.5% | inhibition [6] 1.27% | RAM network inhibition [7] 5.07%

CCN(CC)C(=O)C1CCN(S(=O)(=O)c2ccc(C3CNC(=O)C3)cc2)CC1 (configuration not stated)
inactive: growth inhibition [1] 3.76% | growth inhibition [2] -0.015% | viability increase [3] 0.02% | viability [4] 99.9% | viability [5] 106% | inhibition [6] 1.81% | RAM network inhibition [7] 2.47%

Cc1cc(C)n(C(=O)c2ccc(NC(=O)C3CC3)cc2)n1
inactive: growth inhibition [1] -8.57% | growth inhibition [2] -4.89% | viability increase [3] 1.99% | viability [4] 102% | viability [5] 91.3% | inhibition [6] 1.58% | RAM network inhibition [7] 5.67%

O=C(O)CN(Cc1ccco1)S(=O)(=O)c1ccccc1
inactive: growth inhibition [1] -15.2% | growth inhibition [2] -13% | viability increase [3] -1.97% | viability [4] 95.7% | viability [5] 98.3% | inhibition [6] 2.67% | RAM network inhibition [7] 2.35%

COc1cccc(OCC(=O)N(Cc2nc(-c3ccc(Cl)cc3)no2)C(C)C)c1
inactive: growth inhibition [1] -4.67% | growth inhibition [2] -2.81% | viability increase [3] 2.88% | viability [4] 91% | viability [5] 89.7% | inhibition [6] 3.32% | RAM network inhibition [7] 3.59%

COc1ccc(C(=O)Nc2ccc(S(=O)(=O)Nc3cc(C)nc(C)n3)cc2)c(OC)c1
inactive: growth inhibition [1] 6.9% | growth inhibition [2] -0.365% | viability increase [3] 0.28% | viability [4] 98.6% | viability [5] 95.8% | inhibition [6] 1.77% | RAM network inhibition [7] 3.78%

O=C(Nc1ccc(N2CCOCC2)c(Cl)c1)C1CCCCC1
inactive: growth inhibition [1] 1.5% | growth inhibition [2] 4.29% | viability increase [3] -2.1% | viability [4] 97.6% | viability [5] 94.8% | inhibition [6] 0.18% | RAM network inhibition [7] 3.22%

COc1ccc(-n2ncc3c(N(C)C4CCCCC4)ncnc32)cc1
inactive: growth inhibition [1] -13.1% | growth inhibition [2] -9.66% | viability increase [3] -3.73% | viability [4] 85.5% | viability [5] 77.9% | inhibition [6] 1.76% | RAM network inhibition [7] 4.58%

O=c1oc(-c2cc3ccccc3o2)nc2sc3c(c12)CCCC3
inactive: growth inhibition [1] -10.5% | growth inhibition [2] -6.6% | viability increase [3] 3.77% | viability [4] 74.4% | viability [5] 56.9% | inhibition [6] 2.1% | RAM network inhibition [7] 4.52%

COC(=O)c1ccc(Cl)c(NC(=O)NC2CCCCC2)c1
inactive: growth inhibition [1] -15.1% | growth inhibition [2] -5.54% | viability increase [3] -1.61% | viability [4] 96.3% | viability [5] 93% | inhibition [6] 2.23% | RAM network inhibition [7] 6.1%

O=c1oc2c3c4c(cc2c2c1CCC2)OCCN4CCC3
inactive: growth inhibition [1] -8.18% | growth inhibition [2] -0.795% | viability increase [3] -7.31% | viability [4] 58.3% | viability [5] 67.3% | inhibition [6] 0.055% | RAM network inhibition [7] 5.48%

CCOc1ccccc1N(CC)C(=O)Cn1ncc2c(=O)oc3ccccc3c21
inactive: growth inhibition [1] -11.6% | growth inhibition [2] -7.42% | viability increase [3] -1.85% | viability [4] 95.7% | viability [5] 96.2% | inhibition [6] -0.255% | RAM network inhibition [7] 4.3%

Cc1ccsc1C1NC(=O)c2c(sc3c2CCN(C)C3)N1 (configuration not stated)
inactive: growth inhibition [1] -1.86% | growth inhibition [2] 1.39% | viability increase [3] -1.41% | viability [4] 97.5% | viability [5] 98.6% | inhibition [6] 1.37% | RAM network inhibition [7] -0.83%

CSc1ccccc1NC(=O)c1onc(C)c1Cl
inactive: growth inhibition [1] -5.06% | growth inhibition [2] 10.3% | viability increase [3] -1.83% | viability [4] 95.6% | viability [5] 93.2% | inhibition [6] 1.33% | RAM network inhibition [7] 1.54%
